Here are results for two compounds from ChEMBL document CHEMBL1149629 (Bioorg Med Chem, 2007).

Test [1] is filed under the species Homo sapiens. Description: Inhibition of CAMK2 at 1 uM. In a few lines:
(§1)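 Single-concentration (1 µM) inhibition profiling carried out through a commercial kinase profiler screening service.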

The species entered for test [2] is Homo sapiens. The test is described as follows: Binding affinity to DNA assessed as melting temperature.
The target of test [3] is Protein kinase C beta type (Homo sapiens) (UniProt P05771). The test is described as follows: Inhibition of PKCbeta at 1 uM. The method, boiled down:
as §1

In the next test the test system is A549. The test is described as follows: Antiproliferative activity against human A549 cells […] by microculture tetrazolium assay. In kind it is functional, cell-based. In a few lines:
(§2)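 Tumor cells (ATCC) grown in RPMI 1640 with 10% fetal calf serum, 2 mM L-glutamine, penicillin/streptomycin, 10 mM HEPES pH 7.4. Continuous exposure to graded concentrations for four doubling times, then MTT added and incubated 4 h at 37 °C. Formazan dissolved in DMSO, optical density read. IC50 = concentration reducing OD by 50% versus untreated controls.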

Test [4] addresses Protein kinase C alpha type (Homo sapiens) (UniProt P17252). The test is described as follows: Inhibition of PKCalpha at 1 uM. In a few lines:
as §1

The species named for test [5] is Homo sapiens. The test is described as follows: Inhibition of CK1 at 1 uM. In a few lines: as §1
Test [6] is filed under the species Homo sapiens. Description: Inhibition of FGFR3 at 1 uM. The method, boiled down:
as §1

Test [7] addresses T1, DNA topoisomerase 1 (Homo sapiens) (UniProt P11387).
T1 sequence (whole entry): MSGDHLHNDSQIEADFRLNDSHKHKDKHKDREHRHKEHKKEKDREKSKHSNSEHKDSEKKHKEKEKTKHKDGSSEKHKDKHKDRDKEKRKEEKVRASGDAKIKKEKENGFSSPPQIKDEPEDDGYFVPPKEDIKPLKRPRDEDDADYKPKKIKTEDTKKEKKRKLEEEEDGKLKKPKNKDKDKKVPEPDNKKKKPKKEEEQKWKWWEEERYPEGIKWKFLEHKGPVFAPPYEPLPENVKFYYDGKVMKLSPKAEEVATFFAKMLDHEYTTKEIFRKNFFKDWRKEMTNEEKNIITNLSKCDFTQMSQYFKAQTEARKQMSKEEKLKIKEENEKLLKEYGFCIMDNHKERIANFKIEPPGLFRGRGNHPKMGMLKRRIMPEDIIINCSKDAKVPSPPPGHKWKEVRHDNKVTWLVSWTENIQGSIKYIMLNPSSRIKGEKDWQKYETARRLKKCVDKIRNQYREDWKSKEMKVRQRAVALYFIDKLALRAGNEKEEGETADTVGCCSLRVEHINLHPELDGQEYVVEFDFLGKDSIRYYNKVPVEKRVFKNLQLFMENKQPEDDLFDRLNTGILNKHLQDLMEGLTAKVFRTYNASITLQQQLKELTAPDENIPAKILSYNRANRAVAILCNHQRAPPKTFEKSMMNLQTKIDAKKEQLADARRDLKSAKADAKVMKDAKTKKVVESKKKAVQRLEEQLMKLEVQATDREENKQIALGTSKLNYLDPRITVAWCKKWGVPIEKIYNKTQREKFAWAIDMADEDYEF
Description: Inhibition of topoisomerase 1 upto 50 uM. In a few lines: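 DNA relaxation and DNA cleavage assays with topoisomerase I, run following published procedures, with compounds up to 50 µM.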

Test [8] addresses Ribosomal protein S6 kinase beta-1 (Homo sapiens) (UniProt P23443). The test is described as follows: Inhibition of P70S6K at 1 uM. The method, boiled down:
as §1

Test [9] deals with Cyclin-dependent kinase 2 (Homo sapiens) (UniProt P24941). Description: Inhibition of CDK2/cyclin A at 1 uM. The method, boiled down:
as §1

Test [10] deals with T2, Serine/threonine-protein kinase Chk1 (Homo sapiens, UniProt O14757).
T2 sequence (O14757 whole entry): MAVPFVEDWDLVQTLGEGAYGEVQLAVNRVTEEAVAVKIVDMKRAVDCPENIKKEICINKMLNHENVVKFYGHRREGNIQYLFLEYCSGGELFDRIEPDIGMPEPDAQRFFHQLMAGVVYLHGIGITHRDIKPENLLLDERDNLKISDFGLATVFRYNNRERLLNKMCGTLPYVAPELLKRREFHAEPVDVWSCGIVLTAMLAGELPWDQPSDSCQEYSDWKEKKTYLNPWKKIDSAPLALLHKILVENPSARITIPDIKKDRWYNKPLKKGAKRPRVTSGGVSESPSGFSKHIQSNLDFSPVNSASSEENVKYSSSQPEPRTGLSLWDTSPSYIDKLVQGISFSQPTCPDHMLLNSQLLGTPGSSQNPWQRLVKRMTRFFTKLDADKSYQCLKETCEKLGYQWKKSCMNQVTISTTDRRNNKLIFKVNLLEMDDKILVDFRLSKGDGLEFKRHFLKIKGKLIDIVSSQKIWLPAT
The test is described as follows: Inhibition of human Chk1. In a few lines:
(§3)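 Chk1 from a commercial source or purified as GST–Chk1 from baculovirus-infected Sf9 cells. Assay based on a published method. Percent inhibition determined at 10 µM; IC50 determined for selected compounds.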

For test [11], the target named is Tyrosine-protein kinase Lck (Homo sapiens) (UniProt P06239). Description: Inhibition of LCK at 1 uM. In a few lines:
as §1

For a further test, the system named is L1210. Description: Antiproliferative activity against mouse L1210 cells […] by microculture tetrazolium assay. The class given is functional, cell-based. The method, boiled down:
as §2

Another test concerns HT-29. The test is described as follows: Antiproliferative activity against human HT29 cells […] by microculture tetrazolium assay. In kind it is functional, cell-based. The method, boiled down: as §2
In another test the test system is DU-145. The test is described as follows: Antiproliferative activity against human DU145 cells […] by microculture tetrazolium assay. In kind it is functional, cell-based. In a few lines: as §2
The target in test [12] is T1, DNA topoisomerase 1 (Homo sapiens). Description: Inhibition of topoisomerase 1.
In test [13] the target is T3, Serine/threonine-protein kinase Chk1 (Homo sapiens) (UniProt O14757).
T3 sequence (whole entry): T2 sequence (O14757 whole entry)
The test is described as follows: Inhibition of human Chk1 at 10 uM. The method, boiled down: as §3

The target of test [14] is Mitogen-activated protein kinase 1 (Homo sapiens) (UniProt P28482). The test is described as follows: Inhibition of MAPK1 at 1 uM. The method, boiled down:
as §1

The species named for test [15] is Homo sapiens. The test is described as follows: Inhibition of PKA at 1 uM. In a few lines: as §1
The target of test [16] is Proto-oncogene tyrosine-protein kinase Src (Homo sapiens) (UniProt P12931). The test is described as follows: Inhibition of Src tyrosine kinase at 1 uM after 20 mins.
Test [17] has as its target T4, Protein kinase C epsilon type (Homo sapiens) (UniProt Q02156).
T4 sequence (whole entry): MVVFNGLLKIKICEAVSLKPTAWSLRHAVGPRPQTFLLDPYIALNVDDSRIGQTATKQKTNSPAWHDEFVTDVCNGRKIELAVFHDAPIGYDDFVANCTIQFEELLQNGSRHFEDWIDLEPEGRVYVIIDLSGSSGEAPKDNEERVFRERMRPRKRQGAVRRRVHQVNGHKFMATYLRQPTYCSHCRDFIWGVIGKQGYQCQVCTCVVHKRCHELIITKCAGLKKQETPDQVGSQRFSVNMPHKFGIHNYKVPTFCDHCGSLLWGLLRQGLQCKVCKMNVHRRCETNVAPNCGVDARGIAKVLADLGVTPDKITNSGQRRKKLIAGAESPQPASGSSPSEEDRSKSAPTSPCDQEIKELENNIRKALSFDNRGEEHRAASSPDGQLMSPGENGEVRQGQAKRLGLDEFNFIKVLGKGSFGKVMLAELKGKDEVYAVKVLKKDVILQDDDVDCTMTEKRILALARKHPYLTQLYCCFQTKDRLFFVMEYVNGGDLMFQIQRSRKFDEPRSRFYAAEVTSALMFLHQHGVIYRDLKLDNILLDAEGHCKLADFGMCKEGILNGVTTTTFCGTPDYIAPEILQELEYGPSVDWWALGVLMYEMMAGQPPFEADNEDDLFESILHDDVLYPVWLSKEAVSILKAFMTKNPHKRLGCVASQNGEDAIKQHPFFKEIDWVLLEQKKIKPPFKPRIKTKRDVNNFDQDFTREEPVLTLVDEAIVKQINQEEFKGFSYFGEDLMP
The test is described as follows: Inhibition of PKCepsilon at 1 uM. In a few lines: as §1

For test [18], the target named is MAP kinase-activated protein kinase 2 (Homo sapiens) (UniProt P49137). The test is described as follows: Inhibition of MAPKAPK2 at 1 uM. In a few lines:
as §1

Test [19] has as its target T3, Serine/threonine-protein kinase Chk1 (Homo sapiens). The test is described as follows: Inhibition of Chk1 at 1 uM.
Test [20] is filed under the species Homo sapiens. The test is described as follows: Inhibition of GSK3 at 1 uM. In a few lines:
as §1

Test [21] has as its target AMP-activated protein kinase, AMPK (Homo sapiens) (UniProt P54646+O43741+P54619+Q9UGJ0+Q9Y478+Q13131+Q9UGI9). Description: Inhibition of AMPK at 1 uM. The class given is protein-complex assay. The method, boiled down:
as §1

SMILES strings stand for the structures. The source made the active and inactive calls. No cut-off for these calls is given here.

Proto-oncogene tyrosine-protein kinase Src (Homo sapiens), sequence (P12931 2-536 limits assumed): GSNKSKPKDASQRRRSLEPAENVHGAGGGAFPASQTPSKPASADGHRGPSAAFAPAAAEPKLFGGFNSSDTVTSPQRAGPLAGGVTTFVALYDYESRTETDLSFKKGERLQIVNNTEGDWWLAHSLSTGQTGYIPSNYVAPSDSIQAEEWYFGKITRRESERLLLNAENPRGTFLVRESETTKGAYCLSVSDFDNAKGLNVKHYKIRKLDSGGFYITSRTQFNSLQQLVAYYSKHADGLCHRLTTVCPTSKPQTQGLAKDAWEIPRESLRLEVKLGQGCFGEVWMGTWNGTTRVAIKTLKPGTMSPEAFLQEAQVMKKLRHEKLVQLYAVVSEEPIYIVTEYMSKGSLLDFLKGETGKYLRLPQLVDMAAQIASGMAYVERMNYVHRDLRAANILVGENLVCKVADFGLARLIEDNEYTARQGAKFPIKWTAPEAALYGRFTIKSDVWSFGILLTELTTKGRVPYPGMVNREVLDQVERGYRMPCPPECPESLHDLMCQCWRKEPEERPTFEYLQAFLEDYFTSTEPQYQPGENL
MAP kinase-activated protein kinase 2 (Homo sapiens), sequence (P49137 whole entry, looked up): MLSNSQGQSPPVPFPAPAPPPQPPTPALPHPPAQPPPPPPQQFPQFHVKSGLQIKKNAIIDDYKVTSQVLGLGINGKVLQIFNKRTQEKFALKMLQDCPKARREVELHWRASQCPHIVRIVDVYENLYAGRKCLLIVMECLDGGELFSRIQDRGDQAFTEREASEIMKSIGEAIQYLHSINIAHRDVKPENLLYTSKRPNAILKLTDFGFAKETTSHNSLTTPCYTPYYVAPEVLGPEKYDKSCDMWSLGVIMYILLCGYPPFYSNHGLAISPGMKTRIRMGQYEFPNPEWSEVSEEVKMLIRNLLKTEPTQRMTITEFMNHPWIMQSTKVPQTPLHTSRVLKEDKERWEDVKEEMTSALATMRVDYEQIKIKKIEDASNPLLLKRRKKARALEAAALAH
Tyrosine-protein kinase Lck (Homo sapiens), sequence (P06239 2-509 limits assumed): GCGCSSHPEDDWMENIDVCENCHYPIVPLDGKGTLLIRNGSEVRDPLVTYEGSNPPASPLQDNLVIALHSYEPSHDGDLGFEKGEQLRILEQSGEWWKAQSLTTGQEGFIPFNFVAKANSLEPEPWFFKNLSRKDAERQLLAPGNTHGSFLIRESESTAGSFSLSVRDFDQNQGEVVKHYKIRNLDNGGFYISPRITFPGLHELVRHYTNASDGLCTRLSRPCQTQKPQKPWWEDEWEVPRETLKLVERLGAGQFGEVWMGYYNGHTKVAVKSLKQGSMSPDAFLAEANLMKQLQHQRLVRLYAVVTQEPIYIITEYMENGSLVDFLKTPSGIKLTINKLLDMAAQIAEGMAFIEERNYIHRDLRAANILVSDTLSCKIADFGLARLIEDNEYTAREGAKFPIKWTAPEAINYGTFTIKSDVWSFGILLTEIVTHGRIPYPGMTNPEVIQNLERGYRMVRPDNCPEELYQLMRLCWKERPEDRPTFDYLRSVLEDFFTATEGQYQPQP
Protein kinase C beta type (Homo sapiens), sequence (P05771 2-671 limits assumed): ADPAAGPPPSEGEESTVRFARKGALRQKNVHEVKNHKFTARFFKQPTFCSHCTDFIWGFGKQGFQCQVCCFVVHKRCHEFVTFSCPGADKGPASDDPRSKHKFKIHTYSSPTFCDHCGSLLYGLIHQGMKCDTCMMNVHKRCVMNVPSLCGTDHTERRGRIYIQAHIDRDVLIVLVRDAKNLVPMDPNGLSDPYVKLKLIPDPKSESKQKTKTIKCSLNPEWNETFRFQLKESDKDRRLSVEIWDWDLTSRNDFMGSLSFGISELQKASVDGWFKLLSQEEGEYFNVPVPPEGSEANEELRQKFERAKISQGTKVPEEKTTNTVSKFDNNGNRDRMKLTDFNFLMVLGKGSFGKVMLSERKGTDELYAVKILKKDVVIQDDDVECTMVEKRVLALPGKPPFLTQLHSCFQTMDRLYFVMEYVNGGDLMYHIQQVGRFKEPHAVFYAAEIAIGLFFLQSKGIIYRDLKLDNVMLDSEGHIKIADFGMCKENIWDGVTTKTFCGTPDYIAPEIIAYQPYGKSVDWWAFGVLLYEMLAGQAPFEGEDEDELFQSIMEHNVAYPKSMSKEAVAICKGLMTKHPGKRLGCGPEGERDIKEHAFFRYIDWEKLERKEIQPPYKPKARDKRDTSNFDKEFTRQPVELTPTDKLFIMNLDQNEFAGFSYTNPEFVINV
Mitogen-activated protein kinase 1 (Homo sapiens), sequence (P28482 whole entry): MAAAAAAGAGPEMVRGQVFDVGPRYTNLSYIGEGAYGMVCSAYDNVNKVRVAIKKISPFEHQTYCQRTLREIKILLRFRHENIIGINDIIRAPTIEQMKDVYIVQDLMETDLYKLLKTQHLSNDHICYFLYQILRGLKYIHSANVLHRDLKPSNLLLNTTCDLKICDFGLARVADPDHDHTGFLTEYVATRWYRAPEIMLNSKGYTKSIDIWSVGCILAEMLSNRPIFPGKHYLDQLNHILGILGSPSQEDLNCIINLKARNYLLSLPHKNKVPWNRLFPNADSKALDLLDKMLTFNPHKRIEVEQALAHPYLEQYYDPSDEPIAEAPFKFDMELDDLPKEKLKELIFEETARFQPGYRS
Ribosomal protein S6 kinase beta-1 (Homo sapiens), sequence (P23443 whole entry, looked up): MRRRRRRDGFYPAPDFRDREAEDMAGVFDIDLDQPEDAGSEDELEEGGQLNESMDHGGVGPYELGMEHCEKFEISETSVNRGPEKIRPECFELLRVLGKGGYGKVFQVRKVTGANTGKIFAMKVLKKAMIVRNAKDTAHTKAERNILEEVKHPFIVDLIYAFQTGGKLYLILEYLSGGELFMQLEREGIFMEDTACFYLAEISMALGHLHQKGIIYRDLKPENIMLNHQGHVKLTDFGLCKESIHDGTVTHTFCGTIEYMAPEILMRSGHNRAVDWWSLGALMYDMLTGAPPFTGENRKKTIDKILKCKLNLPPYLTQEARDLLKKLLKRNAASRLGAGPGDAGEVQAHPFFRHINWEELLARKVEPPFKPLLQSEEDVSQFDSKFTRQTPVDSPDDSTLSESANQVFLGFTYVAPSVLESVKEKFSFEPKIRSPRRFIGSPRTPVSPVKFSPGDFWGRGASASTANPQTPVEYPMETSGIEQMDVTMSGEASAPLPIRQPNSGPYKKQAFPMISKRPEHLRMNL

As a reminder, the IC50 is the midpoint of a concentration-inhibition curve. A high value points to lower potency. What is called inhibition is the drop in the measured response relative to a control, in per cent. Read a high inhibition as a response far below the control. Regarding `O=C1NC(=O)c2c1c1c3cc(Cl)ccc3[nH]c1c1cccn21`, the % activity in the test filed under Homo sapiens [1] is 40%; in test [3] it was 79%; in test [4] it was 75%; in the test listed under Homo sapiens [5] it was 94%; in the test filed under Homo sapiens [6], 32%; in [8], 51%. Moreover, the % activity amounted to 69% in test [9]; 92% in [11]; 98% in test [14]; 98% in the test filed under Homo sapiens [15]; 86% in test [17]; 75% in test [18]. Further, the % activity in test [19] amounted to 6%; in the test listed under Homo sapiens [20] it was 39%; in test [21], 29%. The outcome (in the test listed under Homo sapiens [2]; in test [7]; in [12]) was inactive. Further, the IC50 stood at 28.9 µM in the test with A549; 0.089 µM in test [10]; 14.7 µM in the test with L1210; 30.4 µM in the test on HT-29; 27.4 µM in the test on DU-145. Also, the inhibition in test [13] was 95.4%; in test [16], 22.1%.

As to `O=C1NC(=O)c2c1c1c3cc(Br)ccc3[nH]c1c1cccn21`, the % activity in the test listed under Homo sapiens [1] was 55%; in [3], 98%; in test [4], 85%; in the test listed under Homo sapiens [5], 104%; in the test filed under Homo sapiens [6], 50%; in [8], 26%. Further, the % activity in test [9] is 88%; in [11], 91%; in [14], 88%; in the test filed under Homo sapiens [15], 103%; in test [17] it was 90%; in test [18], 99%. The values for the % activity (in [19]; in the test listed under Homo sapiens [20]; in test [21]) were 14%, 44% and 46%, respectively. In addition, the IC50 turned out to be 20.9 µM with A549; 0.066 µM in [10]; 12.5 µM in the test with L1210; 29 µM in the test with HT-29; 21.7 µM with DU-145. Also, the values for the inhibition in test [13] and in test [16] were 87.9% and 22.3%, respectively.
